Active and inactive are the calls of the source.
Columns and labels:
KB 3-1 = assay: Cytotoxicity against human KB-3-1 cells incubated for 5 days by MTT assay; format: toxicity, cell-based; conditions: kb 3-1, 120 h, time 5 day
In short: (§1)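 MTT viability test in 96-well plates on KB3.1 (human endocervical adenocarcinoma) and L929 (mouse fibroblast) lines, reported as IC50; epothilone B positive control.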

Candida albicans = assay: Antifungal activity against Candida albicans DSM 1665 assessed as fungal growth inhibition at 66.7 to 0.52 microg/ml incubated overnight by serial dilution assay; format: functional, organism-based; conditions: dose 66.7-0.52 µg/ml
In short: (§2)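 Broth microdilution MIC. Compounds diluted in methanol across 66.7–0.52 μg/mL; incubated overnight. MIC is the lowest concentration with no visible growth of the test strain. Positive controls were ciprofloxacin, kanamycin, gentamycin and oxytetracycline for bacteria and nystatin for fungi.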

[1] = tested on: Chromobacterium violaceum; assay: Antibacterial activity against Chromobacterium violaceum DSM 30191 assessed as bacterial growth inhibition at 66.7 to 0.52 microg/ml incubated overnight by serial dilution assay; format: functional, organism-based; conditions: dose 66.7-0.52 µg/ml; in short: as §2
Pseudomonas aeruginosa = assay: Antibacterial activity against Pseudomonas aeruginosa PA14 assessed as bacterial growth inhibition at 66.7 to 0.52 microg/ml incubated overnight by serial dilution assay; format: functional, organism-based; conditions: dose 66.7-0.52 µg/ml; in short: as §2
PC-12 = assay: Induction of neurite outgrowth in NGF-treated rat PC12 cells at 5 ug/mL measured after 48 hrs by phase contrast microscopy; format: functional, cell-based; conditions: dose 5.0 µg/ml
In short: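 PC-12 cells grown in RPMI-1640 with 10% heat-inactivated horse serum, 5% FBS and 2 mM L-glutamine. Seeded at 1.5 × 10^4 cells/well on collagen IV and allowed to attach 6 h at 37 °C, 7.5% CO2. Medium then switched to differentiation medium (1% horse serum) with compound at 5 μg/mL plus NGF 5 ng/mL; DMSO control. Mean neurite length from phase-contrast live imaging at 48 h; five independent experiments, one-tailed t-test.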

[2] = tested on: Mycolicibacterium smegmatis; assay: Antibacterial activity against Mycobacterium smegmatis ATCC 700084 assessed as bacterial growth inhibition at 66.7 to 0.52 microg/ml incubated overnight by serial dilution assay; format: functional, organism-based; conditions: dose 66.7-0.52 µg/ml; in short: as §2
L929 = assay: Cytotoxicity against mouse L929 cells incubated for 5 days by MTT assay; format: toxicity, cell-based; conditions: l929, 120 h, time 5 day; in short: as §1
Escherichia coli = assay: Antibacterial activity against Escherichia coli DSM 1116 assessed as bacterial growth inhibition at 66.7 to 0.52 microg/ml incubated overnight by serial dilution assay; format: functional, organism-based; conditions: dose 66.7-0.52 µg/ml; in short: as §2
Acinetobacter baumannii = assay: Antibacterial activity against Acinetobacter baumannii DSM 30008 assessed as bacterial growth inhibition at 66.7 to 0.52 microg/ml incubated overnight by serial dilution assay; format: functional, organism-based; conditions: dose 66.7-0.52 µg/ml; in short: as §2
Staphylococcus aureus = assay: Antibacterial activity against Staphylococcus aureus DSM 346 assessed as bacterial growth inhibition at 66.7 to 0.52 microg/ml incubated overnight by serial dilution assay; format: functional, organism-based; conditions: dose 66.7-0.52 µg/ml; in short: as §2
Wickerhamomyces anomalus = assay: Antifungal activity against Pichia anomala DSM 6766 assessed as fungal growth inhibition at 66.7 to 0.52 microg/ml incubated overnight by serial dilution assay; format: functional, organism-based; conditions: dose 66.7-0.52 µg/ml; in short: as §2
Mucor hiemalis = assay: Antifungal activity against Mucor hiemalis DSM 2656 assessed as fungal growth inhibition at 66.7 to 0.52 microg/mlincubated overnight by serial dilution assay; format: functional, organism-based; conditions: dose 66.7-0.52 µg/ml; in short: as §2
Rhodotorula glutinis = assay: Antifungal activity against Rhodotorula glutinis DSM 10134 assessed as fungal growth inhibition at 66.7 to 0.52 microg/ml incubated overnight by serial dilution assay; format: functional, organism-based; conditions: dose 66.7-0.52 µg/ml; in short: as §2
[3] = tested on: Schizosaccharomyces pombe; assay: Antifungal activity against Schizosaccharomyces pombe DSM 70572 assessed as fungal growth inhibition at 66.7 to 0.52 microg/ml incubated overnight by serial dilution assay; format: functional, organism-based; conditions: dose 66.7-0.52 µg/ml; in short: as §2
Bacillus subtilis = assay: Antibacterial activity against Bacillus subtilis DSM 10 assessed as bacterial growth inhibition at 66.7 to 0.52 microg/ml incubated overnight by serial dilution assay; format: functional, organism-based; conditions: dose 66.7-0.52 µg/ml; in short: as §2

C[C@]12CCC[C@@](C)(C(=O)O)[C@@H]1CC=C(CO)[C@H]2C=O
inactive: inhibition (Candida albicans) | inhibition [1] | inhibition (Pseudomonas aeruginosa) | inhibition [2] | inhibition (Escherichia coli) | inhibition (Acinetobacter baumannii) | inhibition (Staphylococcus aureus) | inhibition (Wickerhamomyces anomalus) | inhibition (Mucor hiemalis) | inhibition (Rhodotorula glutinis) | inhibition [3] | inhibition (Bacillus subtilis)
active: Activity (PC-12)
Non-Toxic: Activity (KB 3-1) | Activity (L929)

C[C@@]1(C(=O)O)CCC[C@]2(C)C3=C(COC3=O)C(=O)C[C@@H]12
inactive: inhibition (Candida albicans) | inhibition [1] | inhibition (Pseudomonas aeruginosa) | inhibition [2] | inhibition (Escherichia coli) | inhibition (Acinetobacter baumannii) | inhibition (Staphylococcus aureus) | inhibition (Wickerhamomyces anomalus) | inhibition (Mucor hiemalis) | inhibition (Rhodotorula glutinis) | inhibition [3] | inhibition (Bacillus subtilis)
Non-Toxic: Activity (KB 3-1) | Activity (L929)

C[C@@]12C=C(CO)C(=O)C[C@H]1[C@](C)(C(=O)O)CC[C@@H]2O
Non-Toxic: Activity (KB 3-1) | Activity (L929)
active: Activity (PC-12)
inactive: inhibition (Candida albicans) | inhibition [1] | inhibition (Pseudomonas aeruginosa) | inhibition [2] | inhibition (Escherichia coli) | inhibition (Acinetobacter baumannii) | inhibition (Staphylococcus aureus) | inhibition (Wickerhamomyces anomalus) | inhibition (Mucor hiemalis) | inhibition (Rhodotorula glutinis) | inhibition [3] | inhibition (Bacillus subtilis)

C[C@]12CCC[C@@](C)(C(=O)O)[C@@H]1CC=C1CO[C@H](O)[C@@H]12
active: Activity (PC-12)
inactive: inhibition (Candida albicans) | inhibition [1] | inhibition (Pseudomonas aeruginosa) | inhibition [2] | inhibition (Escherichia coli) | inhibition (Acinetobacter baumannii) | inhibition (Staphylococcus aureus) | inhibition (Wickerhamomyces anomalus) | inhibition (Mucor hiemalis) | inhibition (Rhodotorula glutinis) | inhibition [3] | inhibition (Bacillus subtilis)
Non-Toxic: Activity (KB 3-1) | Activity (L929)

C[C@@]12C=C(CO)[C@@H](O)C[C@H]1[C@](C)(C(=O)O)CCC2
inactive: inhibition (Candida albicans) | inhibition [1] | inhibition (Pseudomonas aeruginosa) | inhibition [2] | inhibition (Escherichia coli) | inhibition (Acinetobacter baumannii) | inhibition (Staphylococcus aureus) | inhibition (Wickerhamomyces anomalus) | inhibition (Mucor hiemalis) | inhibition (Rhodotorula glutinis) | inhibition [3] | inhibition (Bacillus subtilis)
Non-Toxic: Activity (KB 3-1) | Activity (L929)
active: Activity (PC-12)

C[C@@]1(C(=O)O)CCC[C@]2(C)c3cocc3C(=O)C[C@@H]12
active: Activity (PC-12)
inactive: inhibition (Candida albicans) | inhibition [1] | inhibition (Pseudomonas aeruginosa) | inhibition [2] | inhibition (Escherichia coli) | inhibition (Acinetobacter baumannii) | inhibition (Staphylococcus aureus) | inhibition (Wickerhamomyces anomalus) | inhibition (Mucor hiemalis) | inhibition (Rhodotorula glutinis) | inhibition [3] | inhibition (Bacillus subtilis)
Non-Toxic: Activity (KB 3-1) | Activity (L929)

COC(=O)[C@H]1C(C(=O)O)=CC[C@@H]2[C@]1(C)CCC[C@@]2(C)C(=O)O
Non-Toxic: Activity (KB 3-1) | Activity (L929)
inactive: inhibition (Candida albicans) | inhibition [1] | inhibition (Pseudomonas aeruginosa) | inhibition [2] | inhibition (Escherichia coli) | inhibition (Acinetobacter baumannii) | inhibition (Staphylococcus aureus) | inhibition (Wickerhamomyces anomalus) | inhibition (Mucor hiemalis) | inhibition (Rhodotorula glutinis) | inhibition [3] | inhibition (Bacillus subtilis)

C[C@@]12C=C(C(=O)O)[C@@H](O)C[C@H]1[C@](C)(C(=O)O)CCC2
inactive: inhibition (Candida albicans) | inhibition [1] | inhibition (Pseudomonas aeruginosa) | inhibition [2] | inhibition (Escherichia coli) | inhibition (Acinetobacter baumannii) | inhibition (Staphylococcus aureus) | inhibition (Wickerhamomyces anomalus) | inhibition (Mucor hiemalis) | inhibition (Rhodotorula glutinis) | inhibition [3] | inhibition (Bacillus subtilis)
active: Activity (PC-12)
Non-Toxic: Activity (KB 3-1) | Activity (L929)

Reference: ChEMBL document CHEMBL5370663, “Neurite Outgrowth-Inducing Drimane-Type Sesquiterpenoids Isolated from Cultures of the Polypore Abundisporus violaceus MUCL 56355” (J Nat Prod, 2023)
